Bounds are passed on as bounds.

Usually TD50 stands for the dose at which the toxic effect under study appears in half of the subjects. Lower therefore signals greater toxicity. One may read the ED50 as the dose at which the effect has come halfway, by size or by number of responders. A lower ED50 goes with greater potency. As a reminder, the logD is the decadic logarithm of the distribution of all forms, ionised or not, between an organic phase and buffer at a given pH. The low end stands for a more hydrophilic compound, the high end for a more lipophilic compound. One may read the logP as the decadic logarithm of the partition coefficient of the neutral form, usually between octanol and water. A lower logP goes with lower lipophilicity.

Series [1] is described as follows: Neurotoxicity was evaluated at a time of peak effect of 4 hr. In kind it is toxicity. The conditions noted are these: mouse.
Series [2] deals with Mus musculus. In words: Tested for anticonvulsant activity by measuring its ability to protect against bicuculline (2.7 mg/kg) induced convulsions at the time of peak effect of 4h. Format: functional.
The test system of series [3] is Mus musculus. In words: Tested for anticonvulsant activity by measuring its ability to protect against strychnine(1.2 mg/kg) induced convulsions at the time of peak effect of 4 hr. In kind it is functional.
Series [4] is filed under the species Mus musculus. The series is described as follows: Tested for anticonvulsant activity by measuring its ability to protect against electric shock in maximal electroshock seizure (MES) test at the time of peak effect of 4 hr. In kind it is functional. In general terms: In the maximal electroshock model the usual endpoint is tonic extension of the hind limbs.
The test system of series [5] is Mus musculus. The series is described as follows: Tested for anticonvulsant activity by measuring its ability to protect against pentetrazole (85 mg/kg) induced convulsions at the time of peak effect of 4h. Format: functional. In short, it runs like this:
(§1)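 Groups of eight male OF-1 mice (22-25 g) received the test compound ip (10 mL/kg) at doses up to 100 mg/kg. At the MES-derived time of peak effect, pentetrazole 85 mg/kg in 0.9% NaCl was given sc and protection against convulsions recorded. ED50 and 95% confidence intervals were computed by Litchfield–Wilcoxon.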

Series [6] concerns Mus musculus. In words: Tested for anticonvulsant activity by measuring its ability to protect against NMDLA(340 mg/kg) induced convulsions at the time of peak effect of 4h. Format: functional.
A short description of series [7]: Partition coefficient in 1-octanol phosphate buffer at pH 7.40. In kind it is physicochemical. To be noted: pH 7.4. The essentials:
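Shake-flask partition between 1-octanol and phosphate buffer at pH 7.40.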

The species entered for series [8] is Mus musculus. The series is described as follows: Tested for anticonvulsant activity by measuring rate of mice protected against electric shock applied at 0.5 hr after injection in maximal electroshock seizure (MES) test; out of 6. Format: functional. The essentials: (§2)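 Screen in male OF-1 mice (22-25 g), groups of six or seven, given 30 mg/kg ip at 10 mL/kg. Corneal electroshock (50 mA, 60 Hz, 0.2 s) was applied 0.5 or 3 h post-injection. Protection was scored as abolition of hind limb tonic extension and reported as the rate of protected mice.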

A further series concerns Rattus norvegicus. In words: Urinary volume excreted over 4 hr by rats after oral administration of 30 mg/kg. In kind it is functional, Urine. The essentials: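 Male Wistar rats (193-229 g) were dosed orally with 30 mg/kg in 0.9% NaCl/0.1% methocel at 40 mL/kg; three rats shared a metabolism cage. Urine was collected over 4 h and expressed as mL/kg.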
A short description of series [9]: Partition coefficient (logP). In kind it is physicochemical. To be noted: octanol/water. In short, it runs like this:
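log P obtained by extrapolation from RP-HPLC log k′. The basis is a correlation of log k′ with shake-flask log P in 1-octanol/phosphate buffer pH 7.40, built from reference compounds.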

The species named for series [10] is Mus musculus. In words: Tested for anticonvulsant activity by measuring rate of mice protected against electric shock applied at 3 hr after injection in maximal electroshock seizure (MES) test; out of 7. In kind it is functional. The essentials:
as §2

For series [11], the species on record is Mus musculus. The series is described as follows: Tested for anticonvulsant activity by measuring rate of mice protected against electric shock applied at 3 h after injection in maximal electroshock seizure (MES) test; out of 6. In kind it is functional. The essentials: as §2
The test system of series [12] is Mus musculus. In words: Tested for anticonvulsant activity by measuring its ability to protect against bicuculline (2.7 mg/kg) induced convulsions at the time of peak effect of 3h. In kind it is functional. The essentials: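 Male OF-1 mice (22-25 g), eight per group, given the test compound ip (10 mL/kg) at doses up to 100 mg/kg. Bicuculline 2.70 mg/kg, dissolved in warmed 0.1 N HCl plus 0.9% NaCl (10 mL/kg) and used within 30 min, was injected sc at the MES time of peak effect. Protection scored; ED50 with 95% CI by Litchfield–Wilcoxon.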

The subject of series [13] is Mus musculus. In words: Tested for anticonvulsant activity by measuring its ability to protect against NMDLA(340 mg/kg) induced convulsions at the time of peak effect of 3h. In kind it is functional. The essentials:
(§3)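 OF-1 male mice, eight per group, were given compound ip at up to 100 mg/kg. At the MES time of peak effect, a convulsant in 0.9% NaCl was injected sc; bicuculline was dissolved in warmed 0.1 N HCl/0.9% NaCl and used within 30 min. ED50 with 95% CI was computed by Litchfield–Wilcoxon.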

Series [14] has as its system Mus musculus. In words: Tested for anticonvulsant activity by measuring its ability to protect against strychnine(1.2 mg/kg) induced convulsions at the time of peak effect of 3h. In kind it is functional. The essentials:
as §3

Series [15] is filed under the species Mus musculus. In words: Tested for anticonvulsant activity by measuring its ability to protect against electric shock in maximal electroshock seizure (MES) test at the time of peak effect of 3h. Format: functional. In short, it runs like this:
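Male OF-1 mice (22-25 g) were dosed ip at 10 mL/kg and tested at the peak-effect time. Corneal electroshock was 50 mA, 60 Hz, 0.2 s; protection meant abolition of hind limb tonic extension. Groups of eight mice received varying doses. ED50 with 95% CI was computed by Litchfield–Wilcoxon.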

In series [16] the test system is Mus musculus. In words: Tested for anticonvulsant activity by measuring its ability to protect against pentetrazole (85 mg/kg) induced convulsions at the time of peak effect of 3h. Format: functional. The essentials: as §3
Series [17] is described as follows: Neurotoxicity was evaluated at a time of peak effect of 3h. The conditions noted are these: mouse. Format: toxicity.
In series [18] the test system is Mus musculus. The series is described as follows: Tested for anticonvulsant activity by measuring its ability to protect against NMDLA(340 mg/kg) induced convulsions at the time of peak effect of 2 hr. In kind it is functional. In short, it runs like this:
as §3

The species entered for series [19] is Mus musculus. The series is described as follows: Tested for anticonvulsant activity by measuring its ability to protect against electric shock in maximal electroshock seizure (MES) test at the time of peak effect of 2 hr.
The test system of series [20] is Mus musculus. In words: Tested for anticonvulsant activity by measuring its ability to protect against strychnine(1.2 mg/kg) induced convulsions at the time of peak effect of 2 hr. In kind it is functional. The essentials: as §3
The subject of series [21] is Mus musculus. The series is described as follows: Tested for anticonvulsant activity by measuring its ability to protect against pentetrazole (85 mg/kg) induced convulsions at the time of peak effect of 2 hr. Format: functional. In short, it runs like this: as §1
For series [22], the system named is Mus musculus. The series is described as follows: Tested for anticonvulsant activity by measuring its ability to protect against bicuculline (2.7 mg/kg) induced convulsions at the time of peak effect of 2 hr. In kind it is functional. The essentials: as §3

Consider `O=S(=O)(NC(=S)NC1CCCCC1)c1cnccc1NC1CCCCCCC1`, for which, in series [1], the TD50 at 4 h was found to be 147 mg/kg. The ED50 in the series with Mus musculus [2] is more than 100 mg/kg; in the series on Mus musculus [3], more than 100 mg/kg; in the series filed under Mus musculus [4], 1.19 mg/kg; in the series on Mus musculus [5], more than 100 mg/kg; in the series with Mus musculus [6], more than 100 mg/kg.
The compound `CC(C)N/C(=C\[N+](=O)[O-])NS(=O)(=O)c1cnccc1NC1CCCC1` returned a logD in [7] of 0.538.
In the case of `O=[N+]([O-])/C=C(\NC1CCCCCC1)NS(=O)(=O)c1cnccc1NC1CCCCC1`, the “No. of mice protected” value in the series filed under Mus musculus [8] was 0; in the series listed under Mus musculus [10], 5. The compound further displayed a Diuresis in the series on Rattus norvegicus of 20 mL/kg. In series [9], this compound yielded a logP of 1.97.
As to `O=[N+]([O-])/C=C(\NC1CCCCCC1)NS(=O)(=O)c1cnccc1NC1CCCCCC1`, the figures for the “No. of mice protected” value in the series filed under Mus musculus [8] and in the series listed under Mus musculus [11] were 1 and 5, respectively. In addition, the Diuresis with Rattus norvegicus was 25 mL/kg. For the same compound, the logP in series [9] stood at 2.3.
In turn, `CCNc1ccncc1S(=O)(=O)N/C(=C/[N+](=O)[O-])NC(C)C` gave a logD in series [7] of -0.482.
On to `O=[N+]([O-])/C=C(\NC1CCCCC1)NS(=O)(=O)c1cnccc1NC1CCCCCCC1`, for which the ED50 with Mus musculus [12] was more than 100 mg/kg; in the series with Mus musculus [13], more than 100 mg/kg; in the series on Mus musculus [14], more than 100 mg/kg; in the series filed under Mus musculus [15], 8.25 mg/kg; in the series on Mus musculus [16], more than 100 mg/kg. Further, the “No. of mice protected” value in the series filed under Mus musculus [8] amounted to 1; in the series filed under Mus musculus [10], 7. Moreover, the Diuresis in the series with Rattus norvegicus turned out to be 22 mL/kg. In [9], this compound came in with a logP of 2.31. The compound also came in with a TD50 at 3 h in series [17] of 114 mg/kg.
Turning to `O=[N+]([O-])/C=C(\NC1CCCCCCC1)NS(=O)(=O)c1cnccc1NC1CCCCCC1`, the results for the “No. of mice protected” value in the series filed under Mus musculus [8] and in the series filed under Mus musculus [10] were 1 and 4, respectively. This compound also showed a Diuresis with Rattus norvegicus of 23 mL/kg. In series [9], this compound showed a logP of 2.57.
With `Cc1cccc(Nc2ccncc2S(=O)(=O)N/C(=C/[N+](=O)[O-])NC2CCCCC2)c1`, the “No. of mice protected” value was 1 in the series listed under Mus musculus [8] and 2 in the series listed under Mus musculus [11]. Also, the Diuresis with Rattus norvegicus came out at 29 mL/kg. The compound also came in with a logP in series [9] of 1.66.
On the same counts, the results for `O=[N+]([O-])/C=C(\NC1CCCCCC1)NS(=O)(=O)c1cnccc1NC1CCCCCCC1` are 2, 5, 20 mL/kg and 2.59.
On the same counts, the results for `O=[N+]([O-])/C=C(\NC1CCCCC1)NS(=O)(=O)c1cnccc1NC1CCCCCC1` are 1, 5, 18 mL/kg and 1.99.
Compound `Cc1cccc(Nc2ccncc2S(=O)(=O)N/C(=C/[N+](=O)[O-])NC(C)C)c1` showed a logD in series [7] of 1.12.
Regarding `O=[N+]([O-])/C=C(\NC1CCCCCCC1)NS(=O)(=O)c1cnccc1NC1CCCCCCC1`, the “No. of mice protected” value in the series filed under Mus musculus [8] was 0; in the series listed under Mus musculus [10], 3. Besides, the Diuresis in the series on Rattus norvegicus was found to be 22 mL/kg. In series [9], the logP came out at 2.86.
For `O=[N+]([O-])/C=C(\NC1CCCCC1)NS(=O)(=O)c1cnccc1NC1CCCCC1`, the “No. of mice protected” value in the series listed under Mus musculus [8] amounted to 0; in the series listed under Mus musculus [10], 4. Moreover, the Diuresis with Rattus norvegicus stood at 20 mL/kg. For the same compound, the log partition coefficient (logP) in series [9] is 1.67.
As for `O=[N+]([O-])/C=C(\NC1CCCCCCC1)NS(=O)(=O)c1cnccc1NC1CCCCC1`, the “No. of mice protected” value in the series listed under Mus musculus [8] was determined as 2; in the series filed under Mus musculus [10], 4. In the series on Rattus norvegicus, this compound gave a Diuresis of 21 mL/kg. Further, in [9], the logP was determined as 2.27.
In the case of `O=C1NC(=O)C(c2ccccc2)(c2ccccc2)N1` [PHENYTOIN], the ED50 with Mus musculus [18] was more than 100 mg/kg; in the series filed under Mus musculus [19] it was 9.51 mg/kg; in the series on Mus musculus [20], more than 100 mg/kg; in the series with Mus musculus [21], more than 100 mg/kg; in the series with Mus musculus [22] it was more than 100 mg/kg.
Consider `Cc1cccc(Nc2ccncc2S(=O)(=O)NC(=O)NC(C)C)c1` [TORSEMIDE], for which the “No. of mice protected” value in the series filed under Mus musculus [8] and in the series listed under Mus musculus [11] was 0 throughout. Also, the Diuresis in the series on Rattus norvegicus came out at 88 mL/kg.

The values are drawn from ChEMBL document CHEMBL1131064, “Design, synthesis, and anticonvulsant activity of 1-(pyrid-3-ylsulfonamido)-2-nitroethylenes” (J Med Chem, 1998).
